Experiment [1] has as its system A549. Briefly: Cytotoxicity against human A549 cells assessed cell viability after 48 hrs by SRB assay. The format is functional, cell-based. Conditions: for pIC50: A549, 48 h. An outline of the steps:
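A549 cells were treated for 48 h and net growth was measured by sulforhodamine B colorimetric assay. IC50 is the concentration causing a 50% decrease in net cell growth. Test levels were 40, 60 and 80 µM.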
(In general: Sulforhodamine B stains cellular protein and so reports cell mass.)

The test system of experiment [2] is A549. Briefly: Induction of necrosis in human A549 cells at 80 uM after 48 hrs by LDH release assay. It is filed as functional, cell-based. An outline of the steps:
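A549 cells were treated at 80 µM, or with 0.1% DMSO or left untreated as control, for 48 h. LDH release into the cells' surroundings served as the necrosis read-out, n = 3, mean ± SE.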
Background: LDH leaks from cells whose membrane has failed.

Experiment [3] relates to A549. Put plainly: Cell cycle arrest in human A549 cells assessed as accumulation at S phase at 80 uM after 48 hrs by FACS flow cytometry (reference value: 34.67 %). It is filed as functional.
The subject of experiment [4] is A549. Put plainly: Cell cycle arrest in human A549 cells assessed as accumulation at G2 phase at 80 uM after 48 hrs by FACS flow cytometry (reference value: 9.39 %). It is filed as functional. On the technique in general: In flow cytometry, cells or beads pass a laser one at a time.
Experiment [5] has as its system A549. Briefly: Induction of autophagy in human A549 cells assessed as increase in LC3-2 level at 80 uM after 48 hrs by Western blot analysis relative to beta-actin. It is filed as functional, cell-based. The essentials: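 A549 cells were treated at 80 µM for 48 h. LC3-II protein was detected by immunoblot and normalized to β-actin, expressed as percent of control, n = 3.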

Experiment [6] has as its system A549. Briefly: Cytotoxicity against human A549 cells assessed as cell viability at 40 uM after 48 hrs by SRB assay. It is filed as functional, cell-based. An outline of the steps: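 A549 cells were treated at 40, 60 or 80 µM, or left untreated (control), for 48 h. Viability was read by sulforhodamine B colorimetric assay against untreated cells, n = 3, mean ± SE.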

Experiment [7] has as its system A549. Briefly: Induction of apoptosis in human A549 cells assessed as chromatin condensation at 80 uM after 48 hrs by Hoechst 33258 staining-based fluorescent microscopy. It is filed as functional, cell-based. An outline of the steps: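 A549 cells were exposed to compound at 80 µM for 48 h, then stained with Hoechst 33258. Nuclei were examined by fluorescence microscopy for chromatin condensation and apoptotic bodies, against an untreated control group.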

Experiment [8] deals with A549. Put plainly: Cell cycle arrest in human A549 cells assessed as accumulation at G1 phase at 80 uM after 48 hrs by FACS flow cytometry (reference value: 55.94%). It is filed as functional.

In ChEMBL document CHEMBL2163291, “Synthesis of pyrazole peptidomimetics and their inhibition against A549 lung cancer cells” (Bioorg Med Chem Lett, 2012) one finds Activity and IC50 data, which are given here for 8 compounds.

pIC50: −log10 of the molar value. Calls of active or inactive are those of the source. No cut-off for these calls is given here.

With `CCOC(=O)[C@@H](CO)NC(=O)c1cc(-c2ccccc2)nn1Cc1ccc(C(C)(C)C)cc1`, the Activity entry is “Dose-dependent effect” in the experiment with A549 [1], 21.63% in the experiment on A549 [3], 6.06% in the experiment with A549 [4] and 72.31% in the experiment on A549 [8]. In the experiment on A549 [1], the pIC50 (commonly the IC50 on a negative log10 scale, so that one unit is a factor of ten) was 4.44. Further, the outcome with A549 [2] was inactive. Further, the result with A549 [5], in the experiment on A549 [6] and in the experiment with A549 [7] was Active.

On to `CCOC(=O)[C@@H](CO)NC(=O)c1cc(-c2ccc(Cl)cc2)nn1Cc1ccccc1`, for which the Activity entry with A549 [1] is “Dose-dependent effect”; with A549 [3], 40.08%; in the experiment with A549 [4] it was 0.69%; with A549 [8], 59.23%. Moreover, the negative logarithm of the IC50 (pIC50) with A549 [1] was 4.25. For the same compound, the result in the experiment on A549 [2] was inactive. For the same compound, the result with A549 [5] and in the experiment with A549 [7] was Active.

With `CCOC(=O)[C@@H](CS)NC(=O)c1cc(-c2ccc(Cl)cc2)nn1Cc1ccccc1`, the outcome in the experiment on A549 [2] was inactive. Besides, the Activity in the experiment on A549 [3] is 32.55%; in the experiment on A549 [4] it was 7.25%; with A549 [8] it was 60.2%. The outcome with A549 [5] and in the experiment with A549 [7] was Active.

In the case of `CCOC(=O)[C@@H](CO)NC(=O)c1cc(-c2ccccc2)nn1Cc1ccccc1`, the Activity entry was “Dose-dependent effect” with A549 [1], 34.44% in the experiment on A549 [3], 8.08% in the experiment on A549 [4] and 57.48% with A549 [8]. In the experiment with A549 [1], this compound had a negative logarithm of the IC50 (pIC50) of 4.25. In addition, the outcome with A549 [2] was inactive. For the same compound, the result in the experiment with A549 [5] and in the experiment with A549 [7] was Active.

On to `CCOC(=O)CNC(=O)c1cc(-c2ccc(Cl)cc2)nn1Cc1ccc(C(C)(C)C)cc1`, for which the Activity result was “Dose-dependent effect” in the experiment with A549 [1], 19.91% with A549 [3], 4.04% with A549 [4] and 76.06% with A549 [8]. The same compound had a negative logarithm of the IC50 (pIC50) with A549 [1] of 4.20. The outcome with A549 [2] was inactive. Besides, the result in the experiment on A549 [5] and with A549 [7] was Active.

As for `CCOC(=O)[C@@H](CO)NC(=O)c1cc(-c2ccc(Cl)cc2)nn1Cc1ccc(C(C)(C)C)cc1`, the Activity entry in the experiment on A549 [1] is “Dose-dependent effect”; with A549 [3], 19.53%; with A549 [4], 0.92%; in the experiment with A549 [8], 79.54%. Moreover, the pIC50 in the experiment on A549 [1] is 4.41. Moreover, the outcome in the experiment with A549 [2] was inactive. Further, the result in the experiment on A549 [5], with A549 [6] and in the experiment with A549 [7] was Active.

As to `CCOC(=O)CNC(=O)c1cc(-c2ccc(Cl)cc2)nn1Cc1ccccc1`, in the experiment on A549 [2], the outcome was inactive. In addition, the Activity with A549 [3] was 34.04%; in the experiment on A549 [4], 8.57%; in the experiment with A549 [8] it was 57.39%. Besides, the result in the experiment on A549 [5] and in the experiment with A549 [7] was Active.

As for `O=c1[nH]cc(F)c(=O)[nH]1` [FLUOROURACIL], in the experiment on A549 [1], the negative-log IC50 (pIC50) was 5.38.
